# Measured values published in ChEMBL document CHEMBL3244404, “Effect of sulfur substitution for the noncarbonyl oxygen in hemicholinium-3 and acetyl-seco-hemicholinium-3. Synthesis, biological activity, and structure-toxicity relationships” (J Med Chem, 1977).
# Columns and labels:
# Settings in all cases: in vivo
# [1] = tested on: Mus musculus; experiment: Toxicity in ip dosed CD-1 mouse assessed as clonic convulsions; format: organism-based
# Summary of the method: (§1)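 Compounds dissolved in normal saline (0.9% NaCl) and injected ip into mice. Signs were recorded as they appeared after dosing. Animals that died were autopsied immediately, with lungs and peritoneal cavity examined for excess fluid and heart and small intestine observed.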
# [2] = tested on: Mus musculus; experiment: Toxicity in ip dosed CD-1 mouse assessed as cardiac contractions; format: organism-based; summary of the method: as §1
# [3] = tested on: Mus musculus; experiment: Toxicity in ip dosed CD-1 mouse assessed as SLUD syndrome; format: organism-based; summary of the method: as §1
# [4] = tested on: Mus musculus; experiment: Toxicity in ip dosed CD-1 mouse assessed as exophthalmos; format: organism-based; summary of the method: as §1
# [5] = tested on: Mus musculus; experiment: Toxicity in ip dosed CD-1 mouse assessed as excess fluids in lungs and peritoneal cavity; format: organism-based; summary of the method: as §1
# [6] = tested on: Mus musculus; experiment: Toxicity in ip dosed CD-1 mouse assessed as respiratory difficulties; format: organism-based; summary of the method: as §1
# [7] = Toxicity in ip dosed CD-1 mouse assessed as mortality in presence of 0.2 mg/kg, ip neostigmine; format: organism-based; set-up: dose 0.2 mg/kg, route intraperitoneal
# [8] = tested on: Mus musculus; experiment: Toxicity in ip dosed CD-1 mouse assessed as increase in peristalsis of the small intestine; format: organism-based; summary of the method: as §1
# [9] = Toxicity in ip dosed CD-1 mouse assessed as mortality in presence of 20 mg/kg, ip choline; format: organism-based; set-up: dose 20 mg/kg, route intraperitoneal
# [10] = tested on: Mus musculus; experiment: Toxicity in ip dosed CD-1 mouse assessed as loss of righting response; format: organism-based; summary of the method: as §1
# [11] = tested on: Mus musculus; experiment: Toxicity in ip dosed CD-1 mouse assessed as mild to moderate ataxia; format: organism-based; summary of the method: as §1
# [12] = tested on: Mus musculus; experiment: Ratio of HC-3 LD50 to compound LD50 in CD-1 mouse; format: ADME, organism-based
# Summary of the method: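 Mice received the compounds ip, dissolved in normal saline (0.9% NaCl). Deaths were scored to derive the ip LD50 in mg/kg with 95% confidence limits. Each LD50 was also expressed as a ratio to that of HC-3. Signs were recorded in the animals that died, and immediate autopsy examined the heart, intestine, lungs and peritoneal cavity.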
Structure (SMILES),Activity [1],Activity [2],Activity [3],Activity [4],Activity [5],Activity [6],mortality [7] [%],Activity [8],mortality [9] [%],Activity [10],Activity [11],Ratio [12]
C[N+]1(C)CCOC(O)(c2ccc(-c3ccc(C4(O)C[N+](C)(C)CCO4)cc3)cc2)C1.[Br-].[Br-] (configuration not stated),Toxic,Non-toxic,Toxic,Toxic,Non-toxic,Toxic,90,Toxic,15,Toxic,Toxic,–
CC(=O)OCC[N+](C)(C)CC(=O)c1ccc(-c2ccc(C(=O)C[N+](C)(C)CCOC(C)=O)cc2)cc1.[Br-].[Br-],Toxic,Non-toxic,Toxic,Toxic,Non-toxic,Toxic,80,Toxic,0,Toxic,Toxic,1
CC(=O)SCC[N+](C)(C)CC(=O)c1ccc(-c2ccc(C(=O)C[N+](C)(C)CCSC(C)=O)cc2)cc1.[Br-].[Br-],Toxic,Non-toxic,Toxic,Toxic,Non-toxic,Toxic,30,Toxic,40,Toxic,Toxic,1
C[N+](C)(CCS)CC(=O)c1ccc(-c2ccc(C(=O)C[N+](C)(C)CCS)cc2)cc1.[Br-].[Br-],Toxic,Non-toxic,Toxic,Toxic,Non-toxic,Toxic,70,Toxic,10,Toxic,Toxic,226
